Experimental data published in ChEMBL document CHEMBL1909610, “Synthesis and antioxidant activities of novel 4-Schiff base-7-benzyloxy-coumarin derivatives” (Bioorg Med Chem Lett, 2011).

Experiments:
Assay type in all cases: functional; call rule not given here
[1] = Antioxidant activity assessed as hydroxyl radical scavenging activity after 1 hr by spectrophotometric analysis
How it was run: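 Salicylate method: 20 mM sodium salicylate, 1.5 mM FeSO4, sample at various concentrations, then 6 mM H2O2 (stock levels), mixed and held in a 37 °C water bath 1 h. Absorbance at 510 nm against blank; percent scavenging vs no-sample absorbance; triplicate; ascorbic acid positive control; IC50 as 50% scavenging concentration.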

[2] = test system: Radical scavenging activity; assay: Antioxidant activity assessed as DPPH free radical scavenging activity after 30 mins by spectrophotometric analysis
How it was run: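 Sample dissolved in DMF at several concentrations, added to 0.004% (w/v) DPPH in ethanol, incubated at 37 °C. Absorbance at 517 nm after 30 min. Percent scavenging computed against a control lacking scavenger; triplicate means; IC50 taken as concentration giving 50% radical scavenging.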

[3] = Antioxidant activity assessed as superoxide anioin radical scavenging activity after 5 mins by spectrophotometric analysis
How it was run: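 Pyrogallol autoxidation at room temperature: 0.05 M Tris-HCl buffer, sample in DMF at various concentrations and 30 mM 1,2,3-trihydroxybenzene reacted 5 min. Stopped with 8.0 M HCl; absorbance at 320 nm against blank. Percent scavenging vs no-sample absorbance, triplicate; IC50 as concentration scavenging 50%.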

[4] = Antioxidant activity assessed as ABTS radical scavenging activity after 3 mins by spectrophotometric analysis
How it was run: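 ABTS radical cation generated from 2 mM ABTS stock in PBS pH 7.4 reacted with 70 mM K2S2O8 in the dark at room temperature for 15-16 h, then diluted with PBS to A734 0.700 ± 0.030. Sample solutions at various concentrations mixed with ABTS radical (0.1:1.9 ml). Absorbance read at ambient temperature after 3 min. Percent scavenging vs control without sample; triplicate; IC50 = concentration scavenging 50%.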

Row | Compound | IC50 ([1]; read-out: IC50) [µM] | IC50 ([2]; read-out: IC50) [µM] | IC50 [3] [µM] | IC50 ([4]; read-out: IC50) [µM] | IC50 [2] | IC50 [4] | IC50 [1]
1 | O=C1O[C@H]([C@@H](O)CO)C(O)=C1O [ASCORBIC ACID] | 73.8 | 43.8 | 15.6 | 12.8 | – | – | –
2 | O=c1cc(/C=N\Nc2ccc([N+](=O)[O-])cc2[N+](=O)[O-])c2c(OCc3ccccc3)cc(OCc3ccccc3)cc2o1 | 734 | – | 292 | – | Not Active | Not Active | –
3 | O=c1cc(/C=N\Nc2ccccc2)c2c(OCc3ccccc3)cc(OCc3ccccc3)cc2o1 | 401 | 76.4 | 303 | 40.1 | – | – | –
4 | O=c1cc(/C=N\Nc2ccc([N+](=O)[O-])cc2)c2c(OCc3ccccc3)cc(OCc3ccccc3)cc2o1 | 97.9 | 1610 | 419 | 15.5 | – | – | –
5 | O=c1cc(/C=N\O)c2c(OCc3ccccc3)cc(OCc3ccccc3)cc2o1 | – | – | > 2000 | 38.6 | Not Active | – | Not Active
6 | N/N=C\c1cc(=O)oc2cc(OCc3ccccc3)cc(OCc3ccccc3)c12 | > 2000 | – | 36.5 | 363 | Not Active | – | –
7 | O=c1cc(/C=N\c2ccccc2O)c2c(OCc3ccccc3)cc(OCc3ccccc3)cc2o1 | 348 | 16.2 | 33.1 | 7.76 | – | – | –
8 | Cc1cc(C(C)(C)C)c(O)c(C(C)(C)C)c1 [BUTYLATED HYDROXYTOLUENE] | > 2000 | 65.8 | 254 | 37 | – | – | –
9 | O=c1cc(-c2nc3ccccc3[nH]2)c2ccc(OCc3ccccc3)cc2o1 | – | – | 146 | – | Not Active | Not Active | Not Active
10 | O=c1cc(/C=N\Nc2ccc([N+](=O)[O-])cc2[N+](=O)[O-])c2ccc(OCc3ccccc3)cc2o1 | 1970 | 10.5 | 181 | 6.49 | – | – | –
11 | Nc1ccccc1/N=C\c1cc(=O)oc2cc(OCc3ccccc3)cc(OCc3ccccc3)c12 | 624 | 315 | 258 | 7.53 | – | – | –

Results, then the compound that gave them:

Row | IC50 ([1]; read-out: IC50) [µM] | IC50 ([2]; read-out: IC50) [µM] | IC50 [3] [µM] | IC50 ([4]; read-out: IC50) [µM] | IC50 [2] | IC50 [4] | IC50 [1] | Compound
12 | > 2000 | 2410 | > 2000 | 22.8 | – | – | – | O=c1cc(/C=N\O)c2ccc(OCc3ccccc3)cc2o1
13 | – | 33.3 | 469 | 1.29 | – | – | Not Active | O=c1cc(/C=N\c2ccccc2O)c2ccc(OCc3ccccc3)cc2o1
14 | 455 | 57.7 | 416 | 13.2 | – | – | – | O=c1cc(/C=N\Nc2ccccc2)c2ccc(OCc3ccccc3)cc2o1
15 | 233 | 36.6 | 525 | 64.5 | – | – | – | O=c1cc(/C=N\c2ccc(O)cc2)c2ccc(OCc3ccccc3)cc2o1
16 | > 2000 | 1350 | > 2000 | 9.51 | – | – | – | O=c1cc(/C=N\Nc2ccc([N+](=O)[O-])cc2)c2ccc(OCc3ccccc3)cc2o1
17 | – | 1290 | 131 | 9.74 | – | – | Not Active | N/N=C\c1cc(=O)oc2cc(OCc3ccccc3)ccc12
18 | 34.6 | 857 | 217 | 9.25 | – | – | – | Nc1ccccc1/N=C\c1cc(=O)oc2cc(OCc3ccccc3)ccc12
19 | 107 | 6.91 | 249 | 3.57 | – | – | – | O=c1cc(/C=N\c2ccc(O)cc2)c2c(OCc3ccccc3)cc(OCc3ccccc3)cc2o1
